Source: PubChem (The Scripps Research Institute Molecular Screening Center)
TCR CD3 inh: human TCR-CD3 binding inhibition | TAMRA-labeled TCR probe fluorescence, biochemical | hit rate 0.37% among 360,000 | inhibition, % at 9.4 µM; in the data active means inhibition above about 19%;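 further: recombinant mutant TCR 2C K166C tagged with TAMRA read by polarization; 0% = receptor in buffer alone and 100% = receptor with positive control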
PAD4 FP inh: inhibitors of human PAD4 | Q9UM07 | recombinant PAD4, RCA probe fluorescence polarization | inhibition, % at 6.36 µM | hit rate 0.41% among 330,000;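 active means percent inhibition above a cutoff equal to the mean of all tested compounds plus 3 SD, cut at about 15% in these data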;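 further: 0% = PAD4 with RCA probe and DMSO and 100% = probe without PAD4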
ABHD4 inh: inhibits mouse alpha/beta hydrolase domain 4. Q8VD66. purified mABHD4, FP-Rh probe fluorescence polarization. inhibition, % at 8.92 µM. hit rate 0.54% among 370,000;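 active means inhibition exceeding the mean over every tested compound plus 3 SD, cut at about 30% in these data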;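 further: 0% = plate median of compound wells and 100% = S159A mutant with DMSO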
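Doses – 8.92 µM, single dose · Material – wild-type mouse ABHD4 protein · Replication – single well per compound (singlicate) · Measure – percent inhibition of probe binding, normalized to plate controls · Schedule – 45 min compound pre-incubation plus 60 min probe step, 25 °C · Detection – fluorescence polarization with parallel and perpendicular emission, 525/598 nm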
SIAE inh: human SIAE inhibition, primary screen; Q9HAT2; SIAE FP-Rh probe binding, fluorescence polarization; inhibition, % at 9.66 µM; hit rate 0.69% among 370,000;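 active means inhibition above a cutoff: mean of compounds within the control limits plus 3 SD of those, cut at about 17% in these data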;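 further: 0% = plate median of compound wells and 100% = probe without SIAE protein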
PRMT1 inh: blocks human protein arginine methyltransferase 1; recombinant PRMT1, activity-based probe fluorescence polarization; inhibition, % at 2.79 µM; hit rate 1.3% among 370,000;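 active means inhibition above about 21% made by adding two undisclosed values, limit read from the data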
Target sequence (Q99873 whole entry, looked up): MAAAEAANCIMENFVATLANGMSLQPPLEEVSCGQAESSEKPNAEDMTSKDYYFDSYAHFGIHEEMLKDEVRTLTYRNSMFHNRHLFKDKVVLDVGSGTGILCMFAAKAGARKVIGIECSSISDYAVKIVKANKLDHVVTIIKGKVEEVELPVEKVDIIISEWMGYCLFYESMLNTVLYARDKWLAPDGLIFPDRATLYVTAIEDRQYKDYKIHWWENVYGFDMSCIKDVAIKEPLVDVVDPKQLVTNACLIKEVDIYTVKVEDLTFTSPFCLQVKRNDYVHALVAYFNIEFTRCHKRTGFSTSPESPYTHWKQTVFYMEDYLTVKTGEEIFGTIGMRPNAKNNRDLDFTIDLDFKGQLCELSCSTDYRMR
HTRA1 inh: blocks human HTRA1 serine peptidase; Q92743; recombinant HTRA1, FP-rhodamine activity-based probe, fluorescence polarization; inhibition, % at 5.96 µM; hit rate 0.5% among 340,000; in the data active means inhibition above about 36%;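 further: 0% = enzyme with DMSO and 100% = wells lacking enzyme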
PAD4 confirm: confirmation of human PAD4 inhibitors; recombinant PAD4, RCA probe fluorescence polarization; inhibition, % at 6.36 µM; hit rate 28% among 1,200; shares compounds with PAD4 FP inh; AID 488796;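 active means mean inhibition across replicates above the hit cutoff set by the earlier primary screen, cut at about 15% in these data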;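 further: inhibitors block active-site labeling by the probe so polarization falls; 0% = PAD4 with probe and DMSO and 100% = probe without PAD4 enzyme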
An asterisk follows results filed as active; nt = no result given. An excerpt weighted towards active compounds, which were near 2.9% of everything screened.

SMILES	TCR CD3 inh	PAD4 FP inh	ABHD4 inh	SIAE inh	PRMT1 inh	HTRA1 inh	PAD4 confirm
Cc1ccc(-c2nn(-c3ccccc3)cc2C=O)o1	13	17*	16	2	3	-24	2
Cc1cc(C(=O)NCc2ccco2)c2ccccc2n1	-2	-8	7	5	3	4	nt
CCN(c1ccccc1)S(=O)(=O)c1ccc(C(=O)NNC(=O)c2ccccc2F)cc1	-4	16*	0	8	4	-4	2
CCCCCCn1cc(CN2CC=CS2(=O)=O)nn1	nt	nt	7	0	-1	nt	nt
COc1cccc(N2CCN(S(=O)(=O)c3cc4c(cc3C)N(C)CCO4)CC2)c1	1	-1	-17	13	0	-4	nt
O=C(NCc1ccc(Cl)cc1)C1CCCN1C(=O)Nc1ccc(F)cc1 (stereo not given)	1	1	-8	-6	1	2	nt
c1ccc2c(c1)Cn1nnnc1-2	nt	33*	nt	nt	nt	-2	-2
COc1ccc(CN(C)C(C#Cc2ccccc2)Cc2ccccc2)c(OC)c1 (stereo not given)	nt	nt	-2	5	-3	nt	nt
COc1cccc(/C=N/Nc2nnc(C)n2N)c1OCc1ccccc1Cl	5	22*	1	-3	0	4	8
CCC(=O)N(Cc1cc(=O)[nH]c2ccccc12)c1ccccc1C	8	18*	3	2	1	-4	22*
COc1ccc(C2COc3cc(O)ccc3C2)c(OC)c1O (stereo not given)	-10	1	2	5	4	-6	nt
O=c1c2ccccc2sn1-c1ccc(F)cc1	6	42*	15	2	84*	6	29*
CCCCCN1CC(=O)N2Cc3[nH]c4ccccc4c3C[C@H]2C1=O	-4	-3	-6	-2	1	0	nt
CCCCNC[C@@]12CO[C@H](c3ccc(Cl)cc3)N1[C@@H](c1ccc(Cl)cc1)SC2	nt	nt	-10	-1	3	nt	nt
COc1cc(C#N)c(N=C(SCC#N)N2CCOCC2)cc1OC	6	25*	-2	-5	1	3	28*
C[C@@H]1COc2cc(Br)ccc2S(=O)(=O)N1Cc1cn(CCC2OCCO2)nn1	nt	nt	-2	3	-1	nt	nt
Cc1cc(C)cc(-c2c(C(=O)c3ccc(Br)cc3)[nH]c(N)c2C(=O)NCc2ccc(Cl)cc2)c1	nt	nt	16	1	3	nt	nt
Cc1nc2c(ccc3nc(NC(=O)c4ccc5c(c4)OCCO5)sc32)s1	-1	-3	-10	-43	2	-38	nt
Cc1cc(C(=O)O)ccc1-c1ccc(/C=C2\NC(=O)N(Cc3ccccc3Cl)C2=O)o1	nt	-6	nt	nt	nt	-9	nt
Cc1cc(C)c2c(c1)-c1c(ssc1=S)C(C)(C)N2C(=O)CN1C(=O)c2ccccc2C1=O	-3	24*	3	8	0	-4	38*
N#CCN(CC#N)C(=O)C1c2ccccc2Oc2ccccc21	3	56*	-2	-1	3	7	2
CCn1c(-c2ccccc2)c(C(=O)CCl)c2ccccc21	4	21*	-4	2	1	-8	42*
CC1=NN(c2ccc(C)c(C)c2)C(=O)/C1=C/c1ccc2c(c1)n(C)c(=O)n2C	9	48*	0	5	0	11	5
CCCC(=O)N1CCC[C@]2(CC[C@H](CCC#N)O2)C1	nt	nt	-2	-1	0	nt	nt
O=c1[nH]nc(-c2ccc(OCc3ccc(Cl)cc3Cl)cc2)o1	4	89*	0	-1	-2	8	-2
SMILES	TCR CD3 inh	PAD4 FP inh	ABHD4 inh	SIAE inh	PRMT1 inh	HTRA1 inh	PAD4 confirm
CN=C1S/C(=C/c2cc(C)n(Cc3ccccc3)c2C)C(=O)N1C	nt	nt	8	1	-2	nt	nt
O=C(Nc1ccc(Cl)cc1)Nc1ccccc1Sc1ncc([N+](=O)[O-])s1	-4	22*	1	7	50*	7	14
COC(=O)c1cc(S(=O)(=O)N2CCN(c3cccc(C(F)(F)F)c3)CC2)cn1C	nt	nt	-11	-6	-4	nt	nt
FC(F)(F)c1ccccc1C(C#Cc1ccccc1)NCc1ccc2c(c1)OCO2 (stereo not given)	nt	nt	-6	0	0	nt	nt
C[C@H]1C2CC(OC(=O)Nc3cccc(Cl)c3)C(C2)[C@H]2CCCCN21 (stereo not given in full)	nt	nt	3	-3	1	nt	nt
O=C1NCCOC(=O)[C@@H](Cc2ccc(F)cc2)C/C=C\C[C@@H]1CC(=O)N(CCO)Cc1ccccc1	1	20*	0	-1	2	6	-2
O=c1[nH]c2ccccc2c(O)c1-[n+]1ccccc1	-12	-1	-1	4	5	-2	nt
Cc1[nH]c(=S)c(C#N)c(-c2ccco2)c1C(=O)N(C)C	6	19*	-1	1	31*	14	12
O=C(CSC1=NCCS1)Nc1nc2ccccc2s1	1	17*	-9	-4	42*	-3	10
CCCCc1cc(=O)oc2cc(O)ccc12	-8	24*	-6	-1	3	-7	4
COc1ccc(C2C(C#N)=C(N)N(N(C)C)C3=C2C(=O)CCC3)cc1 (stereo not given)	-6	90*	11	-6	4	5	3
CSCc1cccc(C(=O)OC(C)C(=O)Nc2c(C)n(C)n(-c3ccccc3)c2=O)c1 (stereo not given)	8	24*	-2	0	-1	6	6
Cc1ccccc1CS(=O)(=O)Cc1ccc(C(=O)Nc2cccc(Cl)c2F)o1	nt	nt	-8	-4	-3	nt	nt
COCCn1c(N)c(S(=O)(=O)c2cccs2)c2nc3ccccc3nc21	-6	22*	-9	-6	3	-8	-5
COC(=O)[C@]12C[C@H](CC(=O)NCc3ccc(C)o3)C(=O)N(Cc3cccc4ccccc34)C1=C[C@H](C(C)(C)C)O[C@@H]2C	nt	nt	-12	-8	6	nt	nt
CN(CCc1ccccn1)C(=O)Cn1nc(-c2ccccc2)ccc1=O	nt	nt	5	5	0	nt	nt
O=C(Nc1ccccc1)Nc1ccc(O)c2ccccc12	nt	24*	nt	nt	nt	nt	-11
COc1ccc(Cc2ccccc2C(=O)O)cc1	-4	nt	1	0	-1	1	nt
CCSc1ccc(-c2nn(-c3ccccc3)cc2/C=C(/C#N)C(=O)NC)cc1	3	16*	2	8	-2	1	23*
CC(=O)N1CCN(c2ccc(NCc3cccs3)cc2)CC1	-5	17*	18	6	5	25	-3
